Key:
MC65 cells [1] = experiment: Cellular ROS assay with CM-H2DCFDA in MC65 cells; format: cell-based; settings: CM-H2DCFDA fluorescence, TC- condition, n = 7-8
Summary of the method: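 MC65 cells kept in 1 μg/mL tetracycline were washed extensively and plated at 2.5×10^4 cells/well in serum-free, phenol-red-free Opti-MEM without tetracycline. For ROS, cells were PBS-washed, loaded with CM-H2DCFDA and incubated 40 min. Random fluorescence photomicrographs were taken per condition, and intensity was quantified by image analysis, blinded to investigator.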

MC65 cells [2] = settings: cited from earlier work
[3] = comparison CNS drug; no reference given; cited from earlier work

Row | Structure (SMILES) | ROS production of MC65 cells (MC65 cells [1]) | MC65 cell death (MC65 cells [2]) | Log Doct [3]
1 | Cc1c(C)c2c(c(C)c1O)CC[C@@](C)(CCC[C@H](C)CCC[C@H](C)CCCC(C)C)O2 [α-tocopherol] | reduced | blocked | –
2 | CN(C)CCC(c1ccc(Cl)cc1)c1ccccn1 (stereo not drawn) [chlorpheniramine] | – | – | 1.25
